Results on one molecule are retold here after ChEMBL document CHEMBL4020823, “Highly Selective, Potent, and Oral mTOR Inhibitor for Treatment of Cancer as Autophagy Inducer” (J Med Chem, 2018).

Active and inactive are the calls of the source. The rule behind the calls is not given here.

One data set has as its target mTOR/FKBP12A/FKBP12B (Homo sapiens, UniProt P42345+P62942+P68106). The experiment in a line: Inhibition of full length recombinant human mTOR/FKBP12. Format: protein-complex assay.
For data set [1], the system named is SiHa. The experiment in a line: Induction of autophagy in human SiHa cells assessed as increase in LC3-2 puncta level after 48 hrs by immunofluorescence staining based microscopic analysis. The class given is functional, cell-based. Summed up:
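Cells seeded on glass coverslips in complete 1640 or DMEM and incubated with inhibitors at different concentrations for 48 h. Fixed in 4% paraformaldehyde, permeabilized with 0.15% Triton X-100, blocked in 4% BSA/PBS for 1 h at room temperature. Anti-LC3B (1:200) overnight, then FITC-conjugated secondary, DAPI nuclear stain. LC3B-II puncta viewed by fluorescence microscopy.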

A short description of data set [2]: MRT (0 to infinity) in Sprague-Dawley rat at 20 mg/kg, po administered as single dose by HPLC analysis. The class given is ADME, organism-based. The settings on record: in vivo. The method, boiled down:
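Rats fasted overnight, then given a single 20 mg/kg dose either iv or po. Blood collected and centrifuged immediately to obtain plasma. Plasma drug levels measured by HPLC, and pharmacokinetic parameters derived from both routes.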

Data set [3] has as its target PI3-kinase p110-delta/p85-alpha (Homo sapiens) (UniProt P27986+O00329). The experiment in a line: Inhibition of full length recombinant human PI3K p110delta/p85alpha at 1 uM relative to control. The class given is protein-complex assay. The method, boiled down:
(§1)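 Eurofins KinaseProfiler panel with compound at a single 1 μM concentration. ATP at the Km of each kinase. Result is % inhibition, mean of two independent experiments.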

The test system of a further data set is MCF7. The experiment in a line: Growth inhibition of human MCF7 cells after 72 hrs by CCK8 assay. The class given is functional, cell-based. The settings on record: MCF7, 72 h. Summed up: (§2)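 Cells were seeded at 2000–3000 per well and grown 24 h in serum-containing medium. They were then exposed to serially diluted compound for 72 h at 37 °C, 5% CO2. CCK8 reagent was added for 1–4 h and absorbance read at 450 nm. Inhibition = (AC − AS)/(AC − Ab) × 100%. IC50 is the average of at least three independent determinations.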

Data set [4] relates to Mus musculus. The experiment in a line: Down regulation of 4E-BP1 phosphorylation at Thr37/46 residues in human T47D cells xenografted in BALB/c nude mouse administered via oral gavage after 3 weeks by hematoxylin and eosine staining based light microscopic assay. The class given is functional, cell-based. The method, boiled down:
(§3)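 Tumours from the oral 3-week T-47D xenograft study were formalin-fixed, paraffin-embedded and cut into 5 μm sections. Sections were deparaffinized, rehydrated and incubated overnight at 4 °C with phospho-specific primary antibody at 1:100. Biotin secondary was applied for 1 h at room temperature, then ABC-peroxidase/DAB with hematoxylin counterstain. Sections were viewed by light microscopy.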

Data set [5] is described as follows: AUC (0 to infinity) in Sprague-Dawley rat at 20 mg/kg, iv administered as single dose by HPLC analysis. The settings on record: in vivo. Format: ADME, organism-based. On the set-up: dose 20 mg/kg, time infinity, route intravenous. Summed up: (§4)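 Rats fasted overnight, then given one 20 mg/kg dose either iv or po. Blood was collected and centrifuged at once to obtain plasma. Plasma drug levels were measured by HPLC, and PK parameters were derived from the concentration-time data.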

For data set [6], the system named is PI3-kinase p110-alpha/p85-alpha (Homo sapiens), P27986+P42336 [E545K]. The experiment in a line: Inhibition of full length recombinant human p85alpha/PI3K p110alpha E545K mutant at 1 uM relative to control. The method, boiled down: as §1
For data set [7], the species on record is Homo sapiens. The experiment in a line: Inhibition of mTORC1 in human MCF7 cells assessed as reduction in 4E-BP1 phosphorylation at Thr37/46 residues at 0.25 to 0.5 uM by Western blot analysis. The class given is cell-based. Summed up:
(§5)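 Cells treated with the indicated concentrations, then whole-cell lysates immunoblotted. mTORC1 activity read as S6 and 4E-BP1 phosphorylation; mTORC2 activity read as AKT Ser473 phosphorylation. Blocking in 5% skim milk, primary antibodies at 4 °C overnight, peroxidase-conjugated secondary, ECL detection.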

Data set [8] in a line: Cmax in Sprague-Dawley rat at 20 mg/kg, iv administered as single dose by HPLC analysis. The class given is ADME, organism-based. Further details: dose 20 mg/kg, route intravenous. The settings on record: in vivo. Summed up: as §4
The species named for data set [9] is Homo sapiens. The experiment in a line: Inhibition of mTORC2 in human SiHa cells assessed as reduction in AKT phosphorylation at Ser473 residues at 0.25 to 0.5 uM by Western blot analysis. Format: cell-based. Summed up: (§6)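 Cells exposed to a range of compound concentrations; whole-cell lysates immunoblotted for phospho-AKT (Ser473) as the mTORC2 readout, alongside S6 and 4E-BP1 phosphorylation for mTORC1. Membranes blocked in 5% skim milk, primary antibodies overnight at 4 °C, peroxidase-conjugated anti-mouse or anti-rabbit IgG secondary, ECL detection. Rapamycin as comparator.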

Data set [10] is described as follows: AUC (0 to infinity) in Sprague-Dawley rat at 20 mg/kg, po administered as single dose by HPLC analysis. The class given is ADME, organism-based. On the set-up: dose 20 mg/kg, route oral, time infinity. Conditions: in vivo. Summed up:
as §4

Data set [11] is filed under the species Homo sapiens. The experiment in a line: Inhibition of mTORC1 in human MDA-MB-231 cells assessed as reduction in 4E-BP1 phosphorylation at Ser65 residues at 0.25 to 0.5 uM by Western blot analysis. The class given is cell-based. The method, boiled down: as §5
For data set [12], the species on record is Homo sapiens. The experiment in a line: Inhibition of mTORC2 in human T47D cells assessed as reduction in AKT phosphorylation at Ser473 residues at 0.25 to 0.5 uM by Western blot analysis. The class given is cell-based. Summed up:
as §6

Data set [13] relates to SiHa. The experiment in a line: Cell cycle arrest in human SiHa cells assessed as decrease in S-phase at 0.25 to 0.5 uM after 24 hrs by propidium iodide-staining based flow cytometric analysis. Format: functional. The method, boiled down: (§7)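 Cells were seeded at 5 × 10^5 cells/mL. At 24 h after plating they were treated with increasing concentrations for 24 h, washed in PBS, and fixed in ice-cold 70% ethanol for at least 24 h. They were stained with propidium iodide plus RNase A for 30 min at 37 °C and analysed by flow cytometry for phase distribution.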

The target in another data set is ATR/ATRIP (Homo sapiens) (UniProt Q13535+Q8WXE1). The experiment in a line: Inhibition of full length recombinant human ATR /ATRIP at 1 uM relative to control. The class given is protein-complex assay. Summed up: as §1
ATR/ATRIP (Homo sapiens), sequence (Q13535 whole entry, looked up): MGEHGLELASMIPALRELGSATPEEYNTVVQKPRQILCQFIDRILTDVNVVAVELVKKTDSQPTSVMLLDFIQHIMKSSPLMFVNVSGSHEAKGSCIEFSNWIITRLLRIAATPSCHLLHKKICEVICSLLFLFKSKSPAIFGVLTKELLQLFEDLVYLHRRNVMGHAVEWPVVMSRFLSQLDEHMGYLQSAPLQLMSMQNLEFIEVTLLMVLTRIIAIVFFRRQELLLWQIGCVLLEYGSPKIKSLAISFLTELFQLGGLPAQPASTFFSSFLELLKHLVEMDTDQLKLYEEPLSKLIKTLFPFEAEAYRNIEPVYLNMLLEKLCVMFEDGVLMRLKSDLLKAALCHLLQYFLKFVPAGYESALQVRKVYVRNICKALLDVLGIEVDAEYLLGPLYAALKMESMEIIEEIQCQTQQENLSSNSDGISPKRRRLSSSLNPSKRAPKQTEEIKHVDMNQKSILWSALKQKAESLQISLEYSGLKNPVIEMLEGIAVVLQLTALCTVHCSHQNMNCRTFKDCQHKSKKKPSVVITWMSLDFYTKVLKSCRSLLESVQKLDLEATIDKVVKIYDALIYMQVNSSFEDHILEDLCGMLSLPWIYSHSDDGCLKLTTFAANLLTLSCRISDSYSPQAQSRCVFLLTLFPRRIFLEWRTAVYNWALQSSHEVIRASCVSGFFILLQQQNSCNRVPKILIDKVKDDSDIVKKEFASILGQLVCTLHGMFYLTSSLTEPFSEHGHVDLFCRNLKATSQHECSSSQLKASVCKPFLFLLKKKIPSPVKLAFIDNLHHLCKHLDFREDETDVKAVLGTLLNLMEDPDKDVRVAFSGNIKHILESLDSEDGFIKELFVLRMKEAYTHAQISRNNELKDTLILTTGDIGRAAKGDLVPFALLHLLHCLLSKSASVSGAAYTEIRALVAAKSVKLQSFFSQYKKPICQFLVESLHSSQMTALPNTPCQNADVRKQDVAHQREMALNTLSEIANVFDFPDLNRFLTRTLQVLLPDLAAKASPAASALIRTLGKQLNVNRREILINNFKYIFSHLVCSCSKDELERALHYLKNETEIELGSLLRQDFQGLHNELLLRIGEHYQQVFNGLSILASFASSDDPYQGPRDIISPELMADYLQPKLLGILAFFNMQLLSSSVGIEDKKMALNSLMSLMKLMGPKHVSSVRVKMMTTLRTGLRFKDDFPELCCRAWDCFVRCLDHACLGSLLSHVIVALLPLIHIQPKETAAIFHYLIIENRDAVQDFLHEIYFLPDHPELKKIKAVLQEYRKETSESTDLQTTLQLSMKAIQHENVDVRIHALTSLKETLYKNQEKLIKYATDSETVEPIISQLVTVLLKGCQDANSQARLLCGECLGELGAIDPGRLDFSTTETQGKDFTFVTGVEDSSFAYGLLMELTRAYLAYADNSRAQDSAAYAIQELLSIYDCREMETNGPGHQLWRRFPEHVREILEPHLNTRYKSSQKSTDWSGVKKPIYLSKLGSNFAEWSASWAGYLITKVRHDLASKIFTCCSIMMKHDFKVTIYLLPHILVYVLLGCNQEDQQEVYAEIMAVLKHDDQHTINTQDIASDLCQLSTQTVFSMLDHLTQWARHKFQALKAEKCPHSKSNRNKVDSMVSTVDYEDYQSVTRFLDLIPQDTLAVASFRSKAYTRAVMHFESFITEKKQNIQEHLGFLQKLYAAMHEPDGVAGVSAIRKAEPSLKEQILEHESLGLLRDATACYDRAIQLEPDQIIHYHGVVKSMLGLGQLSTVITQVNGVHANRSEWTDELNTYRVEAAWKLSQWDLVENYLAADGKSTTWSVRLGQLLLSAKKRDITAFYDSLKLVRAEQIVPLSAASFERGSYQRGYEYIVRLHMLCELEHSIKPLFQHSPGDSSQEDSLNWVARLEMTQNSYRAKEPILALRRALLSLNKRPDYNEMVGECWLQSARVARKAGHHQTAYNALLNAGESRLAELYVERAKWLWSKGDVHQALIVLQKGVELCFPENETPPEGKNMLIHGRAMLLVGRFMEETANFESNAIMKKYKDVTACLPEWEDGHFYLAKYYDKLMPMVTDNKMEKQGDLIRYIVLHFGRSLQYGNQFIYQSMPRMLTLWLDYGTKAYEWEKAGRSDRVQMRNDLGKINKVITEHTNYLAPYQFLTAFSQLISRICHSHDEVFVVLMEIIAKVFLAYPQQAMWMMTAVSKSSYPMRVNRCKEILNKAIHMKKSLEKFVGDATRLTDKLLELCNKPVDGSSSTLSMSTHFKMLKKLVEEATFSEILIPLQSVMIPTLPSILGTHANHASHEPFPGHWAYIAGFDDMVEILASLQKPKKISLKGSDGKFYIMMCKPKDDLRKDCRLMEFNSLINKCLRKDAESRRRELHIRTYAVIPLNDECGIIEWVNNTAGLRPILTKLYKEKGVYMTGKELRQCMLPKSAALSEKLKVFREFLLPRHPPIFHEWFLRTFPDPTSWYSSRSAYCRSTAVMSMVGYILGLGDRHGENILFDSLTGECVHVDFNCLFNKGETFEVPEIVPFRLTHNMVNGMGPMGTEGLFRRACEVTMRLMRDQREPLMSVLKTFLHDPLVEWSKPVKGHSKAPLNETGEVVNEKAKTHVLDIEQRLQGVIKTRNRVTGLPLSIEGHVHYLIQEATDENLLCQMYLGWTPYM
ATR/ATRIP (Homo sapiens), sequence (Q8WXE1 whole entry, looked up): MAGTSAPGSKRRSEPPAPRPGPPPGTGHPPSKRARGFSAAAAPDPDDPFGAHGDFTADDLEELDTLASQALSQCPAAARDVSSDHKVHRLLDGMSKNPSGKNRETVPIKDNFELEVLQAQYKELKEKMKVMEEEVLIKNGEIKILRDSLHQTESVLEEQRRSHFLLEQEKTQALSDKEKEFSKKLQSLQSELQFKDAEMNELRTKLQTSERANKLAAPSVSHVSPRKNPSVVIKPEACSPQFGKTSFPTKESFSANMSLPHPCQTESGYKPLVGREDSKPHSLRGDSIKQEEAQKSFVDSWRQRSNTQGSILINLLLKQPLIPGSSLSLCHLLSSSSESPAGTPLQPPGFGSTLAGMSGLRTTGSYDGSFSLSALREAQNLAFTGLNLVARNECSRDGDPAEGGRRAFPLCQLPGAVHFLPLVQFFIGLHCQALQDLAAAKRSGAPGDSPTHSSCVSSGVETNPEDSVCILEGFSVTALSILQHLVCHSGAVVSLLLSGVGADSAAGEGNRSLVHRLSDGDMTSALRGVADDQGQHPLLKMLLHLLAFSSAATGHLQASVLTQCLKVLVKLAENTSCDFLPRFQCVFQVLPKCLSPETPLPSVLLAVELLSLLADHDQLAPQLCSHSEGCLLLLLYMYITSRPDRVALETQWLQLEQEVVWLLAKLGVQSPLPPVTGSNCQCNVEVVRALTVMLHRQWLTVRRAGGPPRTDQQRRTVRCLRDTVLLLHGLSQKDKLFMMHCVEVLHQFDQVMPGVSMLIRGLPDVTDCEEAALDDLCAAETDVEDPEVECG
The subject of another data set is NCI-H460. The experiment in a line: Growth inhibition of human H460 cells after 72 hrs by CCK8 assay. The class given is functional, cell-based. The settings on record: NCI-H460, 72 h. Summed up:
as §2

Data set [14] has as its target PI3K p110 alpha/p85 alpha (Mus musculus) (UniProt P26450+P42337). The experiment in a line: Inhibition of full length recombinant mouse PI3K p110alpha/p85alpha at 1 uM relative to control. Format: protein-complex assay. Summed up: as §1
The species named for data set [15] is Mus musculus. The experiment in a line: Inhibition of full length recombinant mouse p85alpha/PI3K p110alpha H1047R mutant at 1 uM relative to control. The method, boiled down: as §1
For data set [16], the system named is Mus musculus. The experiment in a line: Down regulation of S6 phosphorylation at Ser240/244 residues in human T47D cells xenografted in BALB/c nude mouse administered via oral gavage after 3 weeks by hematoxylin and eosine staining based light microscopic assay. The class given is functional, cell-based. The method, boiled down: as §3
Data set [17] has as its system Mus musculus. The experiment in a line: Up regulation of LC3B levels in human T47D cells xenografted in BALB/c nude mouse administered via oral gavage after 3 weeks by hematoxylin and eosine staining based light microscopic assay. Format: functional, cell-based. The method, boiled down: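 Tumors taken from daily-dosed T-47D xenograft mice, formalin-fixed and paraffin-embedded, cut into 5 μm sections. Sections deparaffinized, rehydrated, and incubated overnight at 4 °C with anti-LC3B at 1:100. Then biotin-labeled secondary for 1 h at room temperature, ABC-peroxidase with DAB, hematoxylin counterstain. Read by light microscopy.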

The test system of another data set is HeLa. The experiment in a line: Cell cycle arrest in human HeLa cells assessed as decrease in S-phase at 0.5 to 1 uM after 24 hrs by propidium iodide-staining based flow cytometric analysis. The class given is functional. Summed up:
as §7

mTOR/FKBP12A/FKBP12B, sequence (P62942 2-108 limits assumed, other chains not shown): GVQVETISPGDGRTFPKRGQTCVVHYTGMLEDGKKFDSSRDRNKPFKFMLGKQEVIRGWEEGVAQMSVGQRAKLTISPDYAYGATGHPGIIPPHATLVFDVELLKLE
mTOR/FKBP12A/FKBP12B, sequence (P68106 whole entry, other chains not shown): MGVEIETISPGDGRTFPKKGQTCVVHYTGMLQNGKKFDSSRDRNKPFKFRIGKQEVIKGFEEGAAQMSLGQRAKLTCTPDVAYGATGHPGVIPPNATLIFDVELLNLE

Take `N#CCN1CCC(n2c(=O)cnc3cnc4ccc(-c5ccc(N)nc5)cc4c32)CC1`: the half-maximal inhibitory concentration (IC50) at mTOR/FKBP12A/FKBP12B was 8 nM; with MCF7, 103 nM; in the data set on NCI-H460, 1780 nM. Moreover, the Activity entry in the data set on SiHa [1], with Mus musculus [4], in the data set with Mus musculus [16] and in the data set on Mus musculus [17] was “Dose-dependent effect” throughout. In [2], this molecule returned a mean residence time (MRT inf) of 16.3 h. Besides, the inhibition in [3] was determined as 9%; in data set [6], 13%; at ATR/ATRIP (Homo sapiens) it was 24%; in [14], 17%; in the data set listed under Mus musculus [15], 7%. The AUC(0-inf) in [5] came out at 6560 ng·h/mL; in data set [10], 2850 ng·h/mL. Besides, the inhibition entry in the data set listed under Homo sapiens [7], in the data set filed under Homo sapiens [9], in the data set filed under Homo sapiens [11] and in the data set filed under Homo sapiens [12] was “Active” throughout. Further, the peak level in data set [8] (Cmax) was 4470 ng/mL. For the same molecule, the outcome in the data set with SiHa [13] and in the data set with HeLa was Active.
